We go through 96 compounds from ChEMBL document CHEMBL4513216, “Probing the Open Global Health Chemical Diversity Library for Multistage-Active Starting Points for Next-Generation Antimalarials” (ACS Infect Dis, 2020).

The data set can be described thus: Toxicity liver stage against HepG2, at 10uM. The format is cell-based. Set-up: test concentration 10 uM, cell line HepG2-A16-CD81EGFP. The note with it: human, HepG2-A16-CD81EGFP cells; read-out: INHIBITION
An outline of the steps:
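Uninfected HepG2-A16-CD81EGFP cells, 3 × 10^3 per well, 1536-well, plated on prespotted compound at 10 μM final, parasite-free screening media added to match infected plates; puromycin 10 μM positive, DMSO 0.5% negative; run in parallel with 48 h PbLuc assay at 37 °C, 5% CO2; viability by CellTiter-Glo luminescence, normalized to controls.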
With `O=C1N(Cc2ccccn2)C[C@H]2CN(S(=O)(=O)c3ccccc3)CCN12`, the cytotoxicity at 10 µM was found to be 4.97%.
As for `CN1CCC(N2CCOC[C@H](OCC(=O)N(C)C)C2)CC1`, the cytotoxicity at 10 µM came out at 1.44%.
For `O=S1(=O)N(c2ccccc2)C[C@@H](O)[C@]12CCNC2`, the cytotoxicity at 10 µM stood at 2.63%.
Next, `CC(=O)N1CC(C(=O)Nc2cccc(OC(F)F)c2)C1`: 1.22%.
As for `CN(C)C(=O)CNC(=O)c1ccc2ccc(N(C)CC3CC3)n2c1`, the cytotoxicity at 10 µM amounted to 1.11%.
Next, `COCC(=O)NCC1Cn2nnc(-c3ccoc3)c2CO1` (stereo unspecified): 17%.
Turning to `CCN1CC2(CC1=O)CN(C(C)=O)CCN(S(C)(=O)=O)C2` (stereo unspecified), the cytotoxicity at 10 µM worked out at 0.38%.
In the case of `Cc1cnc(N2CCC3(CCC(C(=O)NC(C)C)OC3)CC2)nc1` (stereo unspecified), the cytotoxicity at 10 µM amounted to 0.903%.
`O=C(C1CCCO1)N1CCC2(CC1)CNCCO2` (stereo unspecified): the cytotoxicity at 10 µM was -7.06%.
To `O=C1CCCN1Cc1ncn2c1CN(C(=O)C1CC=CC1)CCC2` belongs 6.4%.
On to `Cc1nccc([C@@H]2C[C@@H]3CCN(S(=O)(=O)N(C)C)C[C@H]3O2)n1`, for which the cytotoxicity at 10 µM is -3.38%.
On to `CNC(=O)[C@@]12CCC3(CCN(C(=O)C(C)C)CC3)[C@@H]1CN(S(C)(=O)=O)C2`, for which the cytotoxicity at 10 µM turned out to be 3.89%.
To `CNC(=O)N1CCN(C(=O)N(C)C)CC2(CC(=O)N(C)C2)C1` (stereo unspecified) belongs 4.9%; to `CCOC(=O)N1CCN(C(=O)CCn2ccc3c(OC)cccc32)CC1`, 9.69%.
To `Cc1nc(CCC(N)=O)cc(C2CCCN2S(C)(=O)=O)n1` (stereo unspecified) belongs -5.32%; to `CC(C)(C)Nc1c(C2CCN(C(=O)C3CC3)CC2)nc2ccccn12`, 4.58%.
To `CC(=O)NCC(=O)N1CCCC1c1ccc(CN2CCOCC2)cn1` (stereo unspecified) belongs -2.3%.
Take `CC(C)(C)OC(=O)N1CCn2c(nnc2C2CCCNC2)C1` (stereo unspecified): the cytotoxicity at 10 µM is -1.58%.
To `Cc1cc(N2CCCC(c3n[nH]c4ncccc34)C2)ncn1` (stereo unspecified) belongs -3.22%; to `O=S(=O)(c1ccccc1F)N1CCCCC1c1cc[nH]n1` (stereo unspecified), 1.22%; to `CNc1ccc(CC2CCCN(C(=O)c3scnc3C)C2)nn1` (stereo unspecified), -10.4%.
For the compound `O=C(CC1CCCC1)N1CCCC1c1nc(O)cc(-c2ccccn2)n1` (stereo unspecified), the cytotoxicity at 10 µM was -3.73%.
On to `COc1ccc(C(=O)Nc2nncs2)cn1`, for which the cytotoxicity at 10 µM was -11.9%.
To `Cc1ccc(S(=O)(=O)N(C)Cc2cnccn2)cc1N(C)C` belongs 12%; to `CC(C)CC(NC(=O)CSCC(N)=O)c1cccs1` (stereo unspecified), -0.431%.
Next, `CNC(=O)CNC(=O)NCc1cc2c(s1)CCC(C)(C)C2`: 4.08%.
As to `O=C(NCc1ccc(OCC2CC2)nc1)C1COc2ccccc2O1` (stereo unspecified), the cytotoxicity at 10 µM came to 0.0616%.
On to `O=C(NCCSC1CCCC1)c1c(F)cccc1F`, for which the cytotoxicity at 10 µM was found to be 8.74%.
For the compound `O=C(CN1CCOC(Cn2cccn2)C1)NC1CCN(C2CC2)CC1` (stereo unspecified), the cytotoxicity at 10 µM was determined as 1.1%.
As to `Cc1ccc(-c2nc(CCNC(=O)C3CC(=O)N(C)C3)cs2)cc1` (stereo unspecified), the cytotoxicity at 10 µM is -5.54%.
To `Cc1nnc(C2Cc3ccccc3CN2Cc2ncc(Cl)n2C)o1` (stereo unspecified) belongs 8.72%.
Take `CCCC(C(=O)NCCc1nc(C)cs1)N(C)C` (stereo unspecified): the cytotoxicity at 10 µM was -4.17%.
Regarding `O=C(Nc1cccc(C(F)F)c1)N[C@@H]1C=C[C@H](CO)C1`, the cytotoxicity at 10 µM was -4.81%.
Next, `Cc1nc(CNCC(O)COc2ccc3c(c2)OCO3)cs1` (stereo unspecified): 4%; `Cc1nn(CC(C)C)c(N(C)C)c1CNCCS(C)(=O)=O`: 6.59%; `Cn1ccc(C(=O)N(CC(F)F)c2cccc(Cl)c2)cc1=O`: 0.541%.
For the compound `O=C1CN(C(=O)C2CCOC2)CCN1Cc1ccc(Cl)cc1` (stereo unspecified), the cytotoxicity at 10 µM was -150%.
Next, `Cc1ccc(F)c(C(=O)Nc2cccc(CCN3CCCC3)c2)c1`: 0.0833%.
Next, `CS(=O)(=O)CCCNCc1c(Cl)cccc1N1CCCC1`: 1.18%.
In the case of `COCCC(=O)NC(C)(C(N)=O)c1cccc(Cl)c1` (stereo unspecified), the cytotoxicity at 10 µM is 17.7%.
As for `Cc1cc(S(=O)(=O)N(CCO)C2CC2)ccc1F`, the cytotoxicity at 10 µM was 0.866%.
Turning to `CC(=O)NCC1CCN(C(=O)c2c(C)[nH]c3ccc(Cl)cc23)CC1`, the cytotoxicity at 10 µM worked out at 8.11%.
To `C=C(C)CN(Cc1cccc(O)c1)C1CCC(O)CC1` (stereo unspecified) belongs 17.3%; to `CC(c1nc(C(C)(C)C)no1)N1CCN(CC(=O)N2CCOCC2)CC1` (stereo unspecified), -2.67%.
Regarding `Cc1n[nH]c(C)c1C1CCCN1C(=O)NCCSC(C)(C)C` (stereo unspecified), the cytotoxicity at 10 µM was -11%.
Next, `CN1C(=O)CC(c2cnn(C)c2)C12CCN(C(=O)c1cccn1C)CC2` (stereo unspecified): -74%; `O=C(C1CC=CC1)N1CCC2(CC1)CN(Cc1ccccn1)CCO2`: -10.1%.
To `CC(C)[C@@H]1CN(c2ccc(C(F)(F)F)cn2)C[C@H]1NS(C)(=O)=O` belongs 8.46%; to `Cc1cnccc1N1CCCN(C(=O)CCc2n[nH]c(C)c2C)CC1`, -3.79%.
For the compound `CC(=O)N[C@@H]1CN(C(=O)c2ccoc2)C[C@H]1c1ccc(C)cc1`, the cytotoxicity at 10 µM came out at 16.2%.
Next, `CN1CCCN(c2nc(C3CCCC3)nc3c2cnn3C)CC1`: -3.9%; `CC(C)C(=O)NCC(=O)NCC1CCN(c2cnn(C)c(=O)c2)CC1`: 3.47%.
Next, `Cn1cc(-c2ccnc(NCC3CCCCO3)n2)cn1` (stereo unspecified): -131%; `COc1ccc(Cl)cc1-n1c(COC(C)C)n[nH]c1=O`: -7.5%; `CCn1c(CN(C)C)nnc1C1CCN(Cc2cccc(C#N)c2)CC1`: 6.5%.
To `CC(C)C(NC(N)=O)C(=O)N1CCN(c2ccccc2Cl)C(=O)C1` (stereo unspecified) belongs -1.56%; to `CCc1nnsc1C(=O)N1CCCC(COc2ccc(F)cc2)C1` (stereo unspecified), -155%.
For `COCC(=O)N1Cc2cnc(Cc3ccc(OC)cc3)nc2C1`, the cytotoxicity at 10 µM was -15.8%.
Turning to `CCCc1nc(N2Cc3cnn(Cc4ccc(F)cc4)c3C2)no1`, the cytotoxicity at 10 µM amounted to 17.3%.
`Cn1c(=O)c2cc(C(=O)NCc3ccccn3)ccc2n(C)c1=O`: the cytotoxicity at 10 µM is -6.14%.
`O=C(c1ccccn1)N1CCc2nc(-c3cnccn3)nc(O)c2C1`: the cytotoxicity at 10 µM is 0.487%.
Next, `O=C(Nc1ccc(CCN2CCOCC2)cc1)C1CCC1`: -9.95%.
Next, `O=C(NCCNc1ncccn1)C1CCCC1`: -22.9%; `COc1cccc(N2CCC(CNCc3cccc(C#N)c3)C2)c1` (stereo unspecified): -15.3%.
To `CC(C)n1cc(CN2CCCN(C(=O)C(C)n3cncn3)CC2)cn1` (stereo unspecified) belongs -16.2%.
For `Cc1cnn(C2CCCN(C(=O)CCc3ccncc3)C2)c1` (stereo unspecified), the cytotoxicity at 10 µM is -10.7%.
For the compound `CC(C)n1cc(CN2CCCN(C(=O)C3CCCN3C)CC2)cn1` (stereo unspecified), the cytotoxicity at 10 µM was -10%.
To `CCN(CC1CCCO1)C(=O)Nc1cccc(Cl)c1OC` (stereo unspecified) belongs -21.4%; to `CC(=O)Nc1nc(C(=O)N2CCCC2c2ccc(Br)cc2)cs1` (stereo unspecified), -18.4%; to `Cc1ccc(C)n1-c1ccc(C(=O)NCCNc2ncccn2)cc1`, -1.25%.
Next, `CCOc1ccnc(N2CCN(C(=O)C(C)(C)C#N)CC2)n1`: -4.91%; `CC(C)c1nc(C2CCCN(C(=O)Cc3cccnc3)C2)no1` (stereo unspecified): -8.97%.
On to `COCC(C)N(C)C(=O)c1nc(S(C)(=O)=O)n2ccccc12` (stereo unspecified), for which the cytotoxicity at 10 µM was -11%.
`O=C(Nc1nnc(C2CC2)s1)NC1CCN(Cc2ccccc2)C1` (stereo unspecified): the cytotoxicity at 10 µM is -10.7%.
Take `Cn1cnc2c1CCN(Cc1cccc(OCC(N)=O)c1)C2`: the cytotoxicity at 10 µM was -9.98%.
To `Cc1nc2cc(=O)[nH]n2c(C)c1CC(=O)Nc1ccc2ccccc2n1` belongs -4.15%.
On to `Cc1ccccc1CNC(=O)Cc1c(C)nc2cc(=O)[nH]n2c1C`, for which the cytotoxicity at 10 µM is -2.35%.
For the compound `N#Cc1ccccc1N1CCCN(C(=O)CCc2nccs2)CC1`, the cytotoxicity at 10 µM was -2.12%.
Next, `Cc1ccc(NC2CCN(C(=O)c3cnc(C)s3)CC2)nn1`: 2.48%; `CCc1nc(C2CCCN2C(=O)c2c[nH]c(C)n2)no1` (stereo unspecified): -0.674%.
Next, `Cn1nc2c(cc1=O)CN(Cc1nc(-c3cccs3)no1)CC2`: -2.82%.
To `CC(C)c1nc(C2CCCN2CCCc2nc3ccccc3o2)no1` (stereo unspecified) belongs -8.43%; to `O=C(NCC(=O)N1CCc2ccccc2C1)c1ccoc1`, -4.59%; to `Cc1noc(C)c1CNCC1CCCN1c1cccnn1` (stereo unspecified), 3.3%.
Regarding `Cc1ccc(NC(=O)C(C)N2CCCN(c3nccs3)CC2)c(C)c1` (stereo unspecified), the cytotoxicity at 10 µM stood at 2.72%.
Next, `O=S(=O)(C1CC1)N1C[C@@H]2COC[C@]2(COc2ccccn2)C1`: 5.57%; `Cn1cc(N2CC3(CCN(Cc4nccs4)CC3)OCC2=O)cn1`: 5.86%; `CS(=O)(=O)N[C@@H]1CN(Cc2ccncc2)C[C@@H]2CCCO[C@@H]21`: 13.1%.
Take `O=C(NC1CCCC1)N1CC[C@H]2[C@H]1CCN2c1nncs1`: the cytotoxicity at 10 µM was -7.73%.
On to `O=C(c1ccnnc1)N1CCN2C[C@H](OCc3cccnc3)C[C@H]2C1`, for which the cytotoxicity at 10 µM is -72.4%.
Next, `CCN1C[C@@H]2[C@@H](OC)CCN(S(=O)(=O)c3cccnc3)[C@@H]2C1`: -77%.
Next, `c1ccc(COC[C@H]2CC[C@H]3[C@H](CCN3c3ncccn3)O2)nc1`: -78%; `COc1ccc(CN2CCn3c(C(=O)N(C)C)cnc3C2)cc1`: -69.6%.
Take `CCOCC1CN(C(=O)Cc2ccccn2)Cc2c1cnn2C` (stereo unspecified): the cytotoxicity at 10 µM was -72%.
Next, `CC(C)(C)c1n[nH]cc1CNCC1CCN(C2CC2)C1` (stereo unspecified): 2.16%; `CCOC(=O)c1cnn(C2CCN(C(=O)CC3CCCC3)CC2)c1N`: 0.969%.
